Bioassay records (PubChem BioAssay)
FLuc stim CS: firefly luciferase counter-screen for stimulation assays | P08659 | ATPlite luciferase biochemical, luminescence, 10 min; 0 = ATP-free wells, 1 = DMSO control | activation factor at 10 µM | 200,000 tested, under 10 active;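 active means luciferase activation factor, scaled between plate controls, of at least 2 with compound at 10 µM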
Target sequence (P08659 whole entry, looked up): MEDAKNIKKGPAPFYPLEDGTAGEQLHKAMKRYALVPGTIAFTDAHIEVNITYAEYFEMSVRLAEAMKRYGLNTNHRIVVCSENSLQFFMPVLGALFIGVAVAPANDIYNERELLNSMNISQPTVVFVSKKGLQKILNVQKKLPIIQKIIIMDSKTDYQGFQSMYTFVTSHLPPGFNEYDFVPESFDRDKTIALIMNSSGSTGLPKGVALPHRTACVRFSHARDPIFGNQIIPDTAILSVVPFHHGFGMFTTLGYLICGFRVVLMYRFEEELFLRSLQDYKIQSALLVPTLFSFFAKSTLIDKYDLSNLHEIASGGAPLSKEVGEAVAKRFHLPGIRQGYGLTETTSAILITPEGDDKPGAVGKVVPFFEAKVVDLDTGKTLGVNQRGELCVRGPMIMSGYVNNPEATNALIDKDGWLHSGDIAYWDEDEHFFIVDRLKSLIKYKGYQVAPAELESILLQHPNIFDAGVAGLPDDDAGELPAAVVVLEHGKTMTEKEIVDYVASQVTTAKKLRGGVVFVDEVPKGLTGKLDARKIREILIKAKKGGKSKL
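Assay system: Luciferase/luciferin reagent mix; Medium: PBS as buffer for the ATP substrate; Dosing: test compounds dosed from 2 mM stocks in 100% DMSO; Times: 10 min, room temperature; Signal: luminescence from luciferase reaction; Read-out: luciferase activation; Controls: No-ATP low control, compound-free enzyme-plus-ATP high control.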
FLuc inhib CS: inhibits firefly luciferase, flagging false hits in luciferase inhibition screens; 200,000 compounds, 1.5% hits; inhibition, % at 10 µM; ATPLite firefly luciferase biochemical luminescence, 10 min; AID 1006;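 active means inhibition above about 50% when tested at 10 µM, limit read from the data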
TRAIL sens C8: caspase-8 TRAIL sensitization; inhibition (viability loss, TRAIL sensitization), % at 10 µM; AID 624354; 360,000 compounds, 1% hits; NB7+C8 cells + TRAIL, ATPlite viability luminescence;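 active means compounds causing at least 50% loss of cell viability in the single-dose screen, relative to plate controls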
PPC-1+TRAIL kill: PPC-1 cancer cell killing with TRAIL present; PPC-1 cells + TRAIL, ATPLite viability luminescence; cell killing (% activity), % at 4 µM or 5 µM; 220,000 compounds, 0.41% hits; AID 1443;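 active means cell killing above 50% in the first pass at 4 µM, then a duplicate retest at 5 µM averaging 50% or more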;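 further: plate controls were cells with TRAIL plus DMSO for no effect and medium-only wells lacking cells for full effect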
An asterisk follows results filed as active; · = no result given. Rows were chosen to be rich in hits. Some 1.5% of all compounds tested hit in one or more screens of this group.

SMILES	FLuc stim CS	FLuc inhib CS	TRAIL sens C8	PPC-1+TRAIL kill
CCSc1nnc(NC(=O)c2nc(S(=O)(=O)Cc3ccc(F)cc3)ncc2Cl)s1	·	·	23	·
Cc1ccc(Cl)cc1N1CCN(C(=O)C(C)n2ncn3cccc3c2=O)CC1 (stereo unspecified)	·	·	13	·
O=C(CNC(=O)c1ccccc1)N/N=C/c1cc(Br)ccc1O	1	-4	44	39
CCn1nc(C(=O)OCC(=O)c2cc(C)n(Cc3cccs3)c2C)c2ccccc2c1=O	0.4	58*	21	-2
Cc1cccc(NS(=O)(=O)c2ccc(C)c(C(=O)NCC(c3ccco3)N3CCCCC3)c2)c1 (stereo unspecified)	·	·	-6	·
CCN(CC)S(=O)(=O)c1cccc(NC(=O)COC(=O)CNC(=O)c2cccc(F)c2)c1	·	·	11	-24
CC(C)c1nc(SCC(=O)NC2CCCC2)c2c(=O)n(C)c(=O)n(C)c2n1	·	·	32	·
Cc1ccc(-c2csc(NC(=O)/C=C/c3ccco3)c2C(=O)O)cc1	0.4	64*	33	31
O=C1/C(=C\c2ccc([N+](=O)[O-])cc2)CCc2ccccc21	0.2	81*	78*	41
O=C(O)CCC(C(=O)O)N1C(=O)C2C3CCC(C3)C2C1=O (stereo unspecified)	·	·	16	·
NC(N)=Nc1ccc(C=C2C=Cc3ccccc32)cc1	·	·	87*	·
Cn1ncc2c(O/N=C(\N)c3ccc(C(F)(F)F)cc3)ncnc21	·	·	95*	14
CC(=O)Nc1ccc2c(c1)nc1n2CCSC1	1.1	-6	-34	11
COc1cc(OC)c(NS(=O)(=O)c2cc(C(=O)NCCCN3CCOCC3)ccc2C)cc1Cl	·	·	0	·
Cc1ccc(C(=O)Oc2oc(-c3ccccc3)nc2C=Nc2ccc(N(C)C)cc2)cc1	0.7	32	32	56*
O=C(NC1CCCCCCC1)c1cc(F)c(F)cc1Cl	1	3	5	21
CCOC(=O)C1(C)CCCN(C(=O)c2cccc3ccccc23)C1 (stereo unspecified)	·	·	-11	·
O=c1c2ccccc2c(/C=N/c2nnc(Cc3ccccc3)s2)c(O)n1-c1ccc(Cl)cn1	0.5	50*	9	-4
O=C1C(C=Nc2ccc(F)cc2)=C(O)c2ccccc21	0.2	77*	57*	22
O=C(NC1=NCCS1)C1COc2ccccc2O1 (stereo unspecified)	0.2	76*	43	29
COc1ccc(-c2csc(NC(=O)c3ccccc3NS(=O)(=O)c3ccc(F)c(F)c3)n2)cc1	1	-2	41	19
CC(=O)c1cccc(NC(=O)c2ccc(-c3c(C)noc3C)c3ccoc23)c1	·	·	18	·
Oc1ccc(-c2cnc(-c3ccc(O)cc3)nc2)cc1	·	·	80*	·
COc1cc2sc3ccc(-c4ccc(CN5CCOCC5)cc4)cc3c(=O)c2cc1OC	·	·	53*	·
COC(=O)c1cccc(NS(=O)(=O)c2cccs2)c1C	1.1	-8	-6	22
SMILES	FLuc stim CS	FLuc inhib CS	TRAIL sens C8	PPC-1+TRAIL kill
CCCCn1c(CCl)nc2cc(S(=O)(=O)N3CCOCC3)ccc21	·	·	69*	·
CC(=O)N(Cc1ccc(F)cc1)C1=C(NCc2ccccc2)C(=O)c2ccccc2C1=O	1	0	97*	46
Cc1cccc(Nc2nc(N)nc(CCl)n2)c1C	·	·	94*	39
O=C(Nc1ccccc1)c1cc2ccccc2o1	0.3	74*	56*	32
Clc1ccc(N=NN2CCOCC2)cc1	·	·	-12	19
O=C1CC(c2ccc3c(c2)OCO3)Sc2nc3ccccc3n21 (stereo unspecified)	0.3	69*	31	-8
Cc1cccc(NC(=S)NNC(=O)c2ccc3c(c2)OCO3)c1	0.2	79*	50*	48
O=C(CN1C(=O)NC2(CCOc3ccccc32)C1=O)N1CCCCC1 (stereo unspecified)	·	·	4	·
COCCn1c(C)c(C)c(S(=O)(=O)c2ccccc2)c1N	·	·	-11	·
Cc1ccc(Nc2nc(CSc3nnnn3-c3ccccc3)cs2)cc1	1	-5	1	-5
CCN1C(=O)[C@H]2[C@H]3CN=C(SCc4ccc(C)cc4)N3[C@@](CC)(C(=O)OC)[C@H]2C1=O	·	·	-12	·
COc1ccccc1NC(=O)C1CCCN(c2cnccn2)C1 (stereo unspecified)	·	·	-7	·
Cc1ccc(/C(N)=N/OC(=O)C23CC4CC(CC(C4)C2)C3)cc1	0.9	10	88*	25
COc1ccccc1NC(=S)N/N=C/c1ccc(O)cc1	1	5	46	32
O=C(N/N=C/c1ccco1)c1ccc(OCc2ccccc2)cc1	·	·	9	-11
O=C(Nc1ccc(C(=O)O)cc1)/C(=C\C=C\c1ccccc1)NC(=O)c1ccccc1Cl	·	·	54*	·
Nc1c(Cl)ncnc1N/N=C/c1ccc2ccccc2n1	0.3	72*	43	62*
N#Cc1ccccc1NC(=O)c1ccc2c(Cl)c3c(nc2c1)CCCC3	0.5	50*	20	37
CCCn1nc(C(=O)NNC(=O)CCCOc2ccc(C)cc2)c2ccccc2c1=O	·	·	-4	·
CS(=O)(=O)c1ccc(C(=O)OCC(=O)N2CCOCC2)cc1[N+](=O)[O-]	·	·	-5	·
Cc1ccc(-n2nc3c(N4CCC(C(=O)NCc5ccccc5C)CC4)nnc(C)c3c2C)cc1	·	·	2	·
